Measurements from ChEMBL document CHEMBL4261549 (Medchemcomm, 2017).
The source made the active and inactive calls. The calls are words filed in the database; no cut-off is given here.

Key:
[1] = system: HCT-116; assay: Antiproliferative activity against human HCT116 cells after 48 hrs by MTT assay; format: functional, cell-based; settings: HCT-116, 48 h
How it was run: (§1)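 MTT dye-uptake viability assay; cells seeded at 2.5 × 10^3 per well, grown in RPMI 1640/DMEM with 10% FBS and penicillin/streptomycin at 37 °C, 5% CO2. Exposure to compounds for 48 h over 100 nM to 100 μM. IC50 versus untreated control, given as mean ± SD of three independent experiments.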

[2] = system: MCF7; assay: Antiproliferative activity against human MCF7 cells after 48 hrs by MTT assay; format: functional, cell-based; settings: MCF7, 48 h; how it was run: as §1
[3] = system: PC-3; assay: Antiproliferative activity against human PC3 cells after 48 hrs by MTT assay; format: functional, cell-based; settings: PC-3, 48 h; how it was run: as §1
[4] = species: Homo sapiens; assay: Inhibition of PI3K/Akt in human PC3 cells assessed as reduction in NF-kB dependant MMP2 activation after 48 hrs by gelatin zymographic method; format: cell-based
How it was run: (§2)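 Gelatin zymography. Subconfluent (70–80%) PC-3 cells in fresh medium incubated 48 h with increasing concentrations. Equal protein from conditioned media run on 7.5% SDS-PAGE containing 0.1% gelatin, 100 V, 3 h, 4 °C. Gels washed in 2% Triton X-100, incubated overnight at 37 °C in Tris-HCl pH 8.0/10 mM CaCl2 buffer, then Coomassie stained. BSA as loading control.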

[5] = system: PC-3; assay: Effect on total AKT protein expression in human PC3 cells at 2.5 to 4.5 uM after 24 hrs by Western blot method; format: ADME, cell-based; settings: pc-3, 24 h
How it was run: (§3)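 PC-3 cells exposed to indicated concentrations or DMSO, then lysed. Equal protein amounts analysed by western blotting, with β-actin as loading control. Representative of three independent experiments.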

[6] = target: Serine/threonine-protein kinase mTOR (Homo sapiens) (UniProt P42345); assay: Inhibition of mTOR phosphorylation in human PC3 cells at 2.5 to 4.5 uM after 24 hrs by Western blot method; format: cell-based; how it was run: as §3
[7] = target: RAC-alpha serine/threonine-protein kinase (Homo sapiens) (UniProt P31749); assay: Inhibition of AKT phosphorylation in human PC3 cells at 2.5 to 4.5 uM after 24 hrs by Western blot method; format: cell-based; how it was run: as §3
RAC-alpha serine/threonine-protein kinase (Homo sapiens), sequence (P31749 whole entry): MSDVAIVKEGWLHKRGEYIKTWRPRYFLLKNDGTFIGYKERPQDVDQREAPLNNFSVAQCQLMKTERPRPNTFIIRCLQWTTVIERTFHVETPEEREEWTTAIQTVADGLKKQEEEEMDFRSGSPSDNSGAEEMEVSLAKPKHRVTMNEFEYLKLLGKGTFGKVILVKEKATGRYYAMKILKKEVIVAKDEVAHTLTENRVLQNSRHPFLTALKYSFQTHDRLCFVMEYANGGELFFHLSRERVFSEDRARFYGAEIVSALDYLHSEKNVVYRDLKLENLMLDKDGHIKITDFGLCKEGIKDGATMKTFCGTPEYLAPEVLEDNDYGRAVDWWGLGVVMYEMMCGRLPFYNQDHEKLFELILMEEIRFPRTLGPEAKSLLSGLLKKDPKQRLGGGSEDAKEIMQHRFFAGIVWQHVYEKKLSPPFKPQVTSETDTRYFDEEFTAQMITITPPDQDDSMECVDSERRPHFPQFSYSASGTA

[8] = system: PC-3; assay: Antimigratory activity against human PC3 cells assessed as reduction in wound closure after 48 hrs by inverted microscopic assay; format: functional, cell-based; settings: in the assay text read “24 hrs” for “48 hrs”
How it was run: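 Scratch assay. PC-3 cells (5 × 10^5 per well) grown 24 h to a confluent monolayer, then serum-starved 24 h. Monolayer scratched with a pipette tip and washed, then treated in 1.0% serum medium with graded concentrations or DMSO for 24 h. Photographed at 20×. % wound closure = [1 – (area t1/area t0) × 100%].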

[9] = system: PC-3; assay: Anti-invasive activity against human PC3 cells after 48 hrs by Boyden chamber assay; format: functional, cell-based
How it was run: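 Matrigel (Boyden chamber) invasion kit used per manufacturer. PC-3 cells (1.2 × 10^6 per well) treated with graded concentrations or DMSO vehicle. Invaded cells counted per field and imaged at 20× magnification. Three independent experiments.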

[10] = species: Homo sapiens; assay: Inhibition of PI3K/Akt signaling in human PC3 cells assessed as downregulation of NF-kB expression after 24 hrs by Western blot method; format: cell-based; how it was run: as §3
[11] = system: PC-3; assay: Antimetastatic activity against human PC3 cells assessed as increase in E-cadherin protein expression at 2.5 to 4.5 uM after 24 hrs by Western blot method; format: functional, cell-based; how it was run: as §3
[12] = system: PC-3; assay: Induction of apoptosis in human PC3 cells assessed as caspase-3/7 activation by caspase3/7-Glo assay; format: functional, cell-based
How it was run: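 Cells seeded at 5 × 10^3 per well in 96-well plates for 24 h, then treated. Caspase-3/7 Glo reagent/substrate mix added for 25 min, and luminescence read.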

[13] = species: Homo sapiens; assay: Inhibition of PI3K/Akt in human PC3 cells assessed as reduction in NF-kB dependant MMP9 activation after 48 hrs by gelatin zymographic method; format: cell-based; how it was run: as §2
[14] = system: PC-3; assay: Inhibition of colony formation in human PC3 cells at 2.5 to 4.5 uM after 5 days by crystal violet staining based inverted microscopic assay; format: functional, cell-based
How it was run: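 Clonogenic assay. PC-3 cells (1 × 10^3 per well) plated, medium replaced after 24 h, then exposed to graded concentrations or DMSO vehicle for 5 days. Colonies stained with crystal violet, counted randomly and imaged at 20×. Three independent experiments.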

[15] = system: PC-3; assay: Inhibition of VEGF-induced cell scattering in human PC3 cells at 2.5 to 4.5 uM after 24 to 48 hrs by inverted microscopic assay; format: functional, cell-based
How it was run: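 PC-3 cells seeded at 1000 per well and grown 3–4 days into discrete colonies. Stimulated with VEGF in growth medium with graded concentrations. After overnight (24 h) incubation, individual colonies observed by bright-field/inverted microscopy and photographed. Representative of three experiments.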

[16] = species: Homo sapiens; assay: Inhibition of PI3K/Akt in human PC3 cells assessed as downregulation of NF-kB dependant MMP2 protein expression at 2.5 to 4.5 uM after 24 hrs by Western blot method; format: cell-based; how it was run: as §3
[17] = system: PC-3; assay: Inhibition of PI3K/Akt in human PC3 cells assessed as downregulation of NF-kB dependant MMP9 protein expression at 2.5 to 4.5 uM after 24 hrs by Western blot method; format: functional, cell-based; how it was run: as §3
[18] = system: PC-3; assay: Anti-invasive activity against human PC3 cells assessed as increase in TIMP1 protein expression after 24 hrs by Western blot method; format: functional, cell-based; how it was run: as §3
[19] = system: BPH-1; assay: Antiproliferative activity against human BPH1 cells after 48 hrs by MTT assay; format: cell-based; settings: BPH-1, 48 h
[20] = system: PC-3; assay: Antimetastatic activity against human PC3 cells assessed as decrease in vimentin protein expression at 2.5 to 4.5 uM after 24 hrs by Western blot method; format: functional, cell-based; how it was run: as §3
[21] = system: PC-3; assay: Induction of mitochondrial membrane potential loss in human PC3 cells after 24 hrs by JC1 staining based fluorescence microscopic method; format: functional, cell-based
How it was run: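 Treated PC-3 cells (1 × 10^6 per well) washed with cold PBS and stained with JC-1 at 1 μM final for 30 min at 37 °C. Aggregates and monomers assessed by fluorescence microscopy.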

[22] = target: Serine/threonine-protein kinase mTOR (Homo sapiens) (UniProt P42345); assay: Inhibition of mTOR signaling in human PC3 cells assessed as reduction in S6K protein expression at 2.5 to 4.5 uM after 24 hrs by Western blot method; format: cell-based; how it was run: as §3
[23] = system: PC-3; assay: Effect on total mTOR protein expression in human PC3 cells at 2.5 to 4.5 uM after 24 hrs by Western blot method; format: ADME, cell-based; settings: pc-3, 24 h; how it was run: as §3

Row | SMILES | IC50 [1] | IC50 [2] | IC50 [3] | other results
1 | COc1ccc(-n2cc(COc3ccc(/C=C/C(C)=O)cc3OC)nn2)cc1 | 21.3 µM | 33.7 µM | 2.01 µM | 
2 | COc1cc(/C=C/C(C)=O)ccc1O [DEHYDROZINGERONE] | 34.8 µM | 54.6 µM | 43.2 µM | 
3 | COc1cccc(-n2cc(COc3ccc(/C=C/C(C)=O)cc3OC)nn2)c1 | 29.6 µM | 1.8 µM | 31.6 µM | 
4 | COc1cc(/C=C/C(C)=O)ccc1OCc1cn(-c2ccc(NC(=O)c3ccccc3)cc2)nn1 | > 100 µM | 86.7 µM | 76.8 µM | 
5 | COc1cc(/C=C/C(C)=O)ccc1OCc1cn(-c2ccccc2CO)nn1 | > 100 µM | 65.8 µM | 50.3 µM | 
6 | COc1cc(/C=C/C(C)=O)ccc1OCc1cn(-c2ccc(/N=N/c3ccccc3)cc2)nn1 | > 100 µM | 75.9 µM | 42.1 µM | 
7 | COc1cc(/C=C/C(C)=O)ccc1OCc1cn(-c2ccccc2OC)nn1 | 25.7 µM | 29.1 µM | 2.04 µM | 
8 | CCOC(=O)c1ccc(-n2cc(COc3ccc(/C=C/C(C)=O)cc3OC)nn2)cc1 | 78.9 µM | > 100 µM | 59.2 µM | 
9 | COc1cc(/C=C/C(C)=O)ccc1OCc1cn(-c2ccc(C(F)(F)F)c(C(F)(F)F)c2)nn1 | 57.8 µM | 87.4 µM | 67.2 µM | 
10 | COc1cc(/C=C/C(C)=O)ccc1OCc1cn(-c2cc(F)cc(Br)c2)nn1 | 45.4 µM | 65.5 µM | 56.9 µM | 
11 | COc1cc(/C=C/C(C)=O)ccc1OCc1cn(-c2c(Cl)cccc2Cl)nn1 | 2 µM | 26.6 µM | 3.07 µM | inhibition [4]: Dose-dependent effect; Activity [5]: Non-Toxic; inhibition [6]: Active; inhibition [7]: Active; Activity [8]: Dose-dependent effect; Activity [9]: Dose-dependent effect; inhibition [10]: Dose-dependent effect; Activity [11]: Active; Activity [12]: Active; inhibition [13]: Dose-dependent effect; inhibition [14]: Active; inhibition [15]: Active; inhibition [16]: Active; inhibition [17]: Active; Activity [18]: Dose-dependent effect; IC50 [19]: > 100 µM; Activity [20]: Active; Activity [21]: Dose-dependent effect; inhibition [22]: Active; Activity [23]: Non-Toxic
12 | COc1cc(/C=C/C(C)=O)ccc1OCc1cn(-c2ccc([N+](=O)[O-])cc2)nn1 | 96.3 µM | > 100 µM | 46.7 µM | 
13 | C#CCOc1ccc(/C=C/C(C)=O)cc1OC | 49.7 µM | 65.4 µM | 40.2 µM | 
14 | COc1cc(/C=C/C(C)=O)ccc1OCc1cn(-c2c(F)cccc2F)nn1 | 37.7 µM | 2.03 µM | 24.2 µM | 

Further lines, with some results ahead:

Row | IC50 [1] | IC50 [2] | IC50 [3] | SMILES | other results
15 | 39 µM | 2.19 µM | 48 µM | COc1cc(/C=C/C(C)=O)ccc1OCc1cn(-c2ccccc2Cl)nn1 | 
16 | 76.2 µM | 86.4 µM | 80.7 µM | COc1cc(/C=C/C(C)=O)ccc1OCc1cn(-c2ccc(C=O)cc2)nn1 | 
17 | 76.4 µM | > 100 µM | 59.2 µM | COc1cc(/C=C/C(C)=O)ccc1OCc1cn(-c2ccccc2O)nn1 | 
18 | 76.6 µM | > 100 µM | 58.1 µM | COc1cc(/C=C/C(C)=O)ccc1OCc1cn(-c2ccc(C)cc2)nn1 | 
19 | 67.3 µM | > 100 µM | 78.6 µM | COc1cc(/C=C/C(C)=O)ccc1OCc1cn(-c2ccccc2)nn1 | 
20 | 65.2 µM | 65.4 µM | 56.8 µM | COc1cc(/C=C/C(C)=O)ccc1OCc1cn(-c2ccc(-c3ccccc3)cc2)nn1 | 
